Results published in ChEMBL document CHEMBL1149266, “2,3-diaminopyridine bradykinin B1 receptor antagonists” (J Med Chem, 2004).

Assays:
[1] = Oral bioavailability in Sprague-Dawley rat at 10 mg/kg, po; type: ADME, organism-based; conditions: in vivo
B1 bradykinin receptor [2] = target: T1, B1 bradykinin receptor (Homo sapiens, UniProt P46663); experiment: Displacement of [3H]des-arg10, leu9-kallidin from human bradykinin B1 receptor expressed in CHO cells; type: cell-based
T1 sequence (P46663 whole entry): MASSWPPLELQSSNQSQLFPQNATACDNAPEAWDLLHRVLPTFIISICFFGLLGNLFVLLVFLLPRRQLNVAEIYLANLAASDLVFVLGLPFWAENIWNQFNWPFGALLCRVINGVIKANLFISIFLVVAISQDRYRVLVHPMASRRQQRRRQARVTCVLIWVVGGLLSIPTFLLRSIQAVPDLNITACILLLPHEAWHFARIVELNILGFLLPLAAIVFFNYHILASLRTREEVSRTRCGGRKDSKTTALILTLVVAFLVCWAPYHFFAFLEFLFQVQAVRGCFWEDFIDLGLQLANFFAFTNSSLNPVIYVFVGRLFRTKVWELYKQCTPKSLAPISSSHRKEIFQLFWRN
Method in brief: (§1)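 Radioligand binding using CHO cells that stably express the human B1 or B2 receptor, with the appropriate radioligand for each; Ki in nM.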

[3] = Oral bioavailability in mongrel dog at 3 mg/kg, po; type: ADME, organism-based, Canis lupus familiaris; conditions: in vivo
[4] = Clearance in mongrel dog at 1 mg/kg, iv; type: ADME, organism-based, Canis lupus familiaris; design: dose 1 mg/kg, route intravenous; conditions: in vivo
B1 bradykinin receptor [5] = target: T1, B1 bradykinin receptor; experiment: Antagonist activity at bradykinin B1 receptor expressed in CHO cells assessed as inhibition of des-arg10-kallidin-induced increase in cytosolic calcium level by FLIPR assay; type: functional, cell-based
Method in brief: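 FLIPR functional assay using functionally active human B1 receptors; IC50 in nM.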

[6] = Half life in mongrel dog at 1 mg/kg, iv; type: ADME, organism-based, Canis lupus familiaris; design: dose 1 mg/kg, route intravenous; conditions: in vivo
[7] = Clearance in Sprague-Dawley rat at 2 mg/kg, iv; type: ADME, organism-based; design: dose 2 mg/kg, route intravenous; conditions: in vivo
[8] = Half life in Sprague-Dawley rat at 2 mg/kg, iv; type: ADME, organism-based; design: dose 2 mg/kg, route intravenous; conditions: in vivo
B1 bradykinin receptor [9] = target: T2, B1 bradykinin receptor (Rattus norvegicus, UniProt P97583); experiment: Displacement of [3H]des-arg10 kallidin from rat bradykinin B1 receptor expressed in CHO cells; type: cell-based
T2 sequence (P97583 whole entry): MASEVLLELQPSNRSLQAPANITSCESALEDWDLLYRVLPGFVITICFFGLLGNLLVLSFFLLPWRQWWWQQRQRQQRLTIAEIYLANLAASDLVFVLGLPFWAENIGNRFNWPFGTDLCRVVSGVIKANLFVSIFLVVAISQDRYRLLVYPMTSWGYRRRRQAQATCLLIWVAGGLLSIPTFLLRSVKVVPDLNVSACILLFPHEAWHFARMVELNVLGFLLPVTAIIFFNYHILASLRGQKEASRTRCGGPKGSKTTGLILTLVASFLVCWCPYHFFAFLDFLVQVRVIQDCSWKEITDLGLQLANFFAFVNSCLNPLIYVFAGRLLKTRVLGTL
Method in brief: (§2)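 Radioligand binding at rat or rabbit B1 receptor; Ki in nM. Values are the average of at least two experiments, with ±25% interassay variability.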

B1 bradykinin receptor [10] = target: T3, B1 bradykinin receptor (Oryctolagus cuniculus, UniProt P48748); experiment: Activity at rabbit bradykinin B1 receptor assessed by FLIPR assay; type: functional
T3 sequence (P48748 whole entry): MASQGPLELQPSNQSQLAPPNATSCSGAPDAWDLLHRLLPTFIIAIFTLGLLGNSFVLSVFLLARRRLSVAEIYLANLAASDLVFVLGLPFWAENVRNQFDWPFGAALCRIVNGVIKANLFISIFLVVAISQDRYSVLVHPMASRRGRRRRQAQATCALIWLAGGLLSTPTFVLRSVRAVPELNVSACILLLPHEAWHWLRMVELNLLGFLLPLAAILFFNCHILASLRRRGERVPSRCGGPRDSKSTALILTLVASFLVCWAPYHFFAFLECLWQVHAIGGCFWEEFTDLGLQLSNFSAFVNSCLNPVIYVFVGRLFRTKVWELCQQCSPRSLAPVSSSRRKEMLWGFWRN
Method in brief: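 FLIPR functional assay using functionally active rabbit B1 receptors; IC50 in nM. Values are the average of at least two experiments, with ±30% interassay variability.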

Oryctolagus cuniculus = experiment: Antinociceptive effect against CFA-induced hyperalgesia in iv dosed New Zealand rabbit model by spinal nociceptive reflex assay; type: functional; conditions: read-out: ID50 (the source's name)
Method in brief: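 CFA was used to induce mechanical hyperalgesia in the rabbit hind paw. The read-out was inhibition of the spinal nociceptive reflex to a noxious pinch of the inflamed paw. Antagonist was dosed iv over a dose range, giving an ID50 (mg/kg). Three rabbits per experiment.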

[11] = target: T4, B1 bradykinin receptor (Oryctolagus cuniculus) (UniProt P48748); experiment: Inhibition of desArg9-bradykinin-induced decrease in mean arterial blood pressure in iv dosed New Zealand white rabbit; type: functional, organism-based
T4 sequence (whole entry): T3 sequence (P48748 whole entry)
Method in brief: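 Rabbits received iv LPS to induce vascular B1 receptors. The depressor blood pressure response to DABK (1 μg/kg iv) was recorded. Rising iv doses of antagonist were given as pretreatment before repeated DABK doses, giving an AD50 (mg/kg). Three rabbits per experiment.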

B1 bradykinin receptor [12] = target: T3, B1 bradykinin receptor; experiment: Binding affinity to rabbit bradykinin B1 receptor; method in brief: as §2
B2 bradykinin receptor = target: T5, B2 bradykinin receptor (Homo sapiens, UniProt P30411); experiment: Displacement of [3H]bradykinin from human bradykinin B2 receptor expressed in CHO cells; type: cell-based; method in brief: as §1
T5 sequence (P30411 whole entry): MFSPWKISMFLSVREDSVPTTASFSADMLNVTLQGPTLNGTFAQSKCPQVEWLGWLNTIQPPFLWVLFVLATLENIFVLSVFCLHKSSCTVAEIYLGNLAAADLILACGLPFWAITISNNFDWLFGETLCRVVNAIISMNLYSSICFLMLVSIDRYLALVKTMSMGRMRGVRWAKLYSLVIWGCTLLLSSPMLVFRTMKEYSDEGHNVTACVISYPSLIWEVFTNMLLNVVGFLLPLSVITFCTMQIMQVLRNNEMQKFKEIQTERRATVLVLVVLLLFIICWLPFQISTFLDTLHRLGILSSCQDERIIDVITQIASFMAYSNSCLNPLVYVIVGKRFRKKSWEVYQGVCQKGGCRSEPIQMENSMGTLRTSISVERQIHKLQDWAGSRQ

Row | bioavailability [1] | Ki (B1 bradykinin receptor [2]) | bioavailability [3] | clearance [4] | IC50 (B1 bradykinin receptor [5]) | half-life [6] | clearance [7] | half-life [8] | Ki (B1 bradykinin receptor [9]) | IC50 (B1 bradykinin receptor [10]) | Ki (B1 bradykinin receptor [12]) | Ki (B2 bradykinin receptor) | Structure (SMILES) | ED50 (Oryctolagus cuniculus) | AD50 [11]
1 | 6% | 0.8 nM (antagonist) | 2% | 5.5 mL/min/kg | 1.5 nM (antagonist) | 0.9 h | 25 mL/min/kg | 0.5 h | – | – | – | – | COC(=O)c1ccc(Cl)cc1-c1ccc([C@@H](C)Nc2nccc(Cl)c2NC(=O)CC#N)cc1 | – | –
2 | – | 200 nM (antagonist) | – | – | – | – | – | – | – | – | – | – | CCCCC(=O)Nc1cccnc1NCc1ccc(-c2ccccc2C(=O)OC)cc1 | – | –
3 | 80% | 2 nM (antagonist) | – | – | – | – | 8.3 mL/min/kg | 0.9 h | – | – | – | – | C[C@@H](Nc1nccc(Cl)c1NC(=O)CC#N)c1ccc(-c2cccc(F)c2C#N)cc1 | – | –
4 | 43% | 0.7 nM (antagonist) | 23% | 8.7 mL/min/kg | 0.85 nM (antagonist) | 6.3 h | 24 mL/min/kg | 1.3 h | 35.7 nM (antagonist) | 7.2 nM (antagonist) | 1.1 nM (antagonist) | – | COC(=O)c1c(Cl)cccc1-c1ccc([C@@H](C)Nc2nccc(Cl)c2NC(=O)CC#N)cc1 | 0.9 mg/kg | 0.8 mg/kg
5 | 62% | 0.5 nM (antagonist) | 14% | 7.3 mL/min/kg | 0.94 nM (antagonist) | 2.1 h | 9.5 mL/min/kg | 8.8 h | 81 nM (antagonist) | 12.3 nM (antagonist) | 2.7 nM (antagonist) | – | Cc1noc(-c2c(F)cccc2-c2ccc([C@@H](C)Nc3nccc(Cl)c3NC(=O)CC#N)cc2)n1 | – | –
6 | 21% | 1.2 nM (antagonist) | – | – | 1.4 nM (antagonist) | – | 42 mL/min/kg | 0.6 h | – | – | – | > 10000 nM | COC(=O)c1ccc(C)cc1-c1ccc([C@@H](C)Nc2nccc(C)c2NC(=O)CC#N)cc1 | – | –
7 | 73% | 0.5 nM (antagonist) | 69% | 2.4 mL/min/kg | 1.17 nM (antagonist) | 3.8 h | 9 mL/min/kg | 7.8 h | 119 nM (antagonist) | 3.9 nM (antagonist) | 3 nM (antagonist) | – | C[C@@H](Nc1nccc(Cl)c1NC(=O)CC#N)c1ccc(-c2cccc(F)c2-c2nnn(C)n2)cc1 | 3.1 mg/kg | 0.28 mg/kg
8 | 50% | 0.7 nM (antagonist) | 25% | 5.9 mL/min/kg | 0.78 nM (antagonist) | 2 h | 4.9 mL/min/kg | 12.9 h | – | – | – | – | Cc1nc(-c2c(F)cccc2-c2ccc([C@@H](C)Nc3nccc(Cl)c3NC(=O)CC#N)cc2)no1 | – | –
9 | 52% | 1.1 nM (antagonist) | – | – | – | – | 36 mL/min/kg | 1.8 h | – | – | – | – | C[C@@H](Nc1nccc(Cl)c1NC(=O)CC#N)c1ccc(-c2cccc(F)c2C(F)(F)F)cc1 | – | –
10 | – | 6 nM (antagonist) | – | – | – | – | – | – | 12 nM (antagonist) | – | 41.5 nM (antagonist) | – | C[C@@H](Nc1nccc(Cl)c1NC(=O)CC#N)c1ccc(-c2cccc(F)c2-c2nnnn2C)cc1 | – | –
11 | 50% | 0.4 nM (antagonist) | 34% | 9 mL/min/kg | 0.25 nM (antagonist) | 2.7 h | 11 mL/min/kg | 2.1 h | 35.3 nM (antagonist) | 2.4 nM (antagonist) | 0.69 nM (antagonist) | – | COC(=O)c1c(F)cccc1-c1ccc([C@@H](C)Nc2nccc(Cl)c2NC(=O)CC#N)cc1 | 2.1 mg/kg | 0.57 mg/kg
